Measurements published in ChEMBL document CHEMBL5247575 (J Med Chem, 2018).

Experiments:
[1] = tested on: Bacteria; assay: Inhibition of bacteria PDC-3 assessed as second order rate constant K2/K using nitrocefin as substrate
[2] = tested on: Acinetobacter baumannii; assay: Synergistic antibacterial activity against Acinetobacter baumannii PR474 producing OXA-23/24/40 assessed as cefepime MIC at 4 ug/ml by broth microdilution method; assay type: functional; conditions: dose 4 µg/ml
[3] = tested on: Escherichia coli; assay: Synergistic antibacterial activity against Escherichia coli DH10B transfected with pBC SK (-) KPC-3 assessed as meropenem MIC at 4 ug/ml by broth microdilution method; assay type: functional; conditions: dose 4 µg/ml
[4] = tested on: Klebsiella pneumoniae; assay: Synergistic antibacterial activity against Klebsiella pneumoniae 935/1884 producing KPC-3 assessed as meropenem MIC at 4 ug/ml by broth microdilution method; assay type: functional; conditions: dose 4 µg/ml
[5] = tested on: Pseudomonas aeruginosa; assay: Synergistic antibacterial activity against Pseudomonas aeruginosa CL232 assessed as cefepime MIC at 4 ug/ml by broth microdilution method; assay type: functional; conditions: dose 4 µg/ml
[6] = tested on: Escherichia coli; assay: Antibacterial activity against Escherichia coli DH10B transfected with pBC SK (-) OXA-48 by broth microdilution method; assay type: functional
[7] = tested on: Acinetobacter baumannii; assay: Synergistic antibacterial activity against Acinetobacter baumannii PR359 producing OXA-23 assessed as cefepime MIC at 4 ug/ml by broth microdilution method; assay type: functional; conditions: dose 4 µg/ml
[8] = tested on: Klebsiella pneumoniae; assay: Synergistic antibacterial activity against Klebsiella pneumoniae 1354/2241 producing KPC-3 assessed as cefepime MIC at 4 ug/ml by broth microdilution method; assay type: functional; conditions: dose 4 µg/ml
In short: (§1)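 Broth microdilution per CLSI guidelines, using custom frozen panels. […] Each partner drug was also tested alone. MICs were run in triplicate and the modal value is reported.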

[9] = tested on: Acinetobacter baumannii; assay: Synergistic antibacterial activity against Acinetobacter baumannii PR319 producing OXA-23/24/40 assessed as meropenem MIC at 4 ug/ml by broth microdilution method; assay type: functional; conditions: dose 4 µg/ml
[10] = tested on: Acinetobacter baumannii; assay: Synergistic antibacterial activity against Acinetobacter baumannii PR440 producing OXA-23/24/40 assessed as cefepime MIC at 4 ug/ml by broth microdilution method; assay type: functional; conditions: dose 4 µg/ml
[11] = tested on: Pseudomonas aeruginosa; assay: Synergistic antibacterial activity against Pseudomonas aeruginosa 839 assessed as cefepime MIC at 4 ug/ml by broth microdilution method; assay type: functional; conditions: dose 4 µg/ml
[12] = tested on: Klebsiella pneumoniae; assay: Synergistic antibacterial activity against Klebsiella pneumoniae 977/1916 producing KPC-3 assessed as meropenem MIC at 4 ug/ml by broth microdilution method; assay type: functional; conditions: dose 4 µg/ml
[13] = tested on: Bacteria; assay: Inhibition of bacteria KPC-2 assessed as second order rate constant K2/K using nitrocefin as substrate
In short: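 Steady-state kinetics, 10 mM phosphate-buffered saline pH 7.4. Progress curves recorded with fixed enzyme and nitrocefin and increasing nM inhibitor. Each curve fitted to a time-course equation to give k_obs. k2/K derived from these and corrected for nitrocefin concentration relative to its Km.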

[14] = tested on: Escherichia coli; assay: Synergistic antibacterial activity against Escherichia coli DH10B transfected with pBC SK (-) KPC-2 assessed as cefepime MIC at 4 ug/ml by broth microdilution method; assay type: functional; conditions: dose 4 µg/ml
[15] = tested on: Escherichia coli; assay: Synergistic antibacterial activity against Escherichia coli DH10B transfected with pBR322-catI-KPC-2 assessed as meropenem MIC at 4 ug/ml by broth microdilution method; assay type: functional; conditions: dose 4 µg/ml; in short: as §1
[16] = tested on: Escherichia coli; assay: Antibacterial activity against Escherichia coli DH10B transfected with pBC SK (-) KPC-3 by broth microdilution method; assay type: functional
[17] = tested on: Acinetobacter baumannii; assay: Synergistic antibacterial activity against ADC deleted Acinetobacter baumannii transfected with pWH1266 producing OXA-24/40 assessed as cefepime MIC at 4 ug/ml by broth microdilution method; assay type: functional; conditions: dose 4 µg/ml
[18] = tested on: Klebsiella pneumoniae; assay: Synergistic antibacterial activity against Klebsiella pneumoniae NY BS producing OXA-232 assessed as meropenem MIC at 4 ug/ml by broth microdilution method; assay type: functional; conditions: dose 4 µg/ml
[19] = tested on: Klebsiella pneumoniae; assay: Synergistic antibacterial activity against Klebsiella pneumoniae 972/1910 producing KPC-3 assessed as meropenem MIC at 8 ug/ml by broth microdilution method; assay type: functional; conditions: dose 8 µg/ml
[20] = tested on: Acinetobacter baumannii; assay: Synergistic antibacterial activity against Acinetobacter baumannii PR408 producing OXA-24/40 assessed as meropenem MIC at 8 ug/ml by broth microdilution method; assay type: functional; conditions: dose 8 µg/ml
[21] = tested on: Escherichia coli; assay: Synergistic antibacterial activity against Escherichia coli DH10B transfected with pBC SK (-) OXA-48 assessed as meropenem MIC at 8 ug/ml by broth microdilution method; assay type: functional; conditions: dose 8 µg/ml; in short: as §1
[22] = tested on: Escherichia coli; assay: Synergistic antibacterial activity against Escherichia coli DH10B assessed as meropenem MIC at 8 ug/ml by broth microdilution method; assay type: functional; conditions: dose 8 µg/ml
[23] = tested on: Klebsiella pneumoniae; assay: Synergistic antibacterial activity against Klebsiella pneumoniae 1084/1957 producing KPC-3 assessed as cefepime MIC at 8 ug/ml by broth microdilution method; assay type: functional; conditions: dose 8 µg/ml; in short: as §1
[24] = tested on: Klebsiella pneumoniae; assay: Synergistic antibacterial activity against Klebsiella pneumoniae NY BS producing OXA-232 assessed as cefepime MIC at 8 ug/ml by broth microdilution method; assay type: functional; conditions: dose 8 µg/ml
[25] = tested on: Acinetobacter baumannii; assay: Synergistic antibacterial activity against Acinetobacter baumannii PR420 producing OXA-23/24/40 assessed as cefepime MIC at 8 ug/ml by broth microdilution method; assay type: functional; conditions: dose 8 µg/ml
[26] = tested on: Escherichia coli; assay: Synergistic antibacterial activity against Escherichia coli DH10B transfected with pBC SK (-) PDC-3 assessed as cefepime MIC at 8 ug/ml by broth microdilution method; assay type: functional; conditions: dose 8 µg/ml; in short: as §1
[27] = tested on: Acinetobacter baumannii; assay: Synergistic antibacterial activity against Acinetobacter baumannii PR476 producing OXA-24/40 assessed as cefepime MIC at 8 ug/ml by broth microdilution method; assay type: functional; conditions: dose 8 µg/ml
[28] = tested on: Klebsiella pneumoniae; assay: Synergistic antibacterial activity against Klebsiella pneumoniae 1108/1989 producing KPC-3 assessed as cefepime MIC at 8 ug/ml by broth microdilution method; assay type: functional; conditions: dose 8 µg/ml; in short: as §1
[29] = tested on: Acinetobacter baumannii; assay: Synergistic antibacterial activity against Acinetobacter baumannii PR381 producing OXA-24/40 assessed as cefepime MIC at 8 ug/ml by broth microdilution method; assay type: functional; conditions: dose 8 µg/ml
[30] = tested on: Klebsiella pneumoniae; assay: Synergistic antibacterial activity against Klebsiella pneumoniae 11978 producing OXA-48 assessed as meropenem MIC at 8 ug/ml by broth microdilution method; assay type: functional; conditions: dose 8 µg/ml; in short: as §1
[31] = tested on: Klebsiella pneumoniae; assay: Synergistic antibacterial activity against Klebsiella pneumoniae 1084/1957 producing KPC-3 assessed as meropenem MIC at 8 ug/ml by broth microdilution method; assay type: functional; conditions: dose 8 µg/ml; in short: as §1
[32] = tested on: Escherichia coli; assay: Synergistic antibacterial activity against Escherichia coli DH10B transfected with pBR322-catI-KPC-2 assessed as meropenem MIC at 8 ug/ml by broth microdilution method; assay type: functional; conditions: dose 8 µg/ml; in short: as §1
[33] = tested on: Acinetobacter baumannii; assay: Synergistic antibacterial activity against Acinetobacter baumannii PR448 producing OXA-23 assessed as meropenem MIC at 8 ug/ml by broth microdilution method; assay type: functional; conditions: dose 8 µg/ml
[34] = tested on: Acinetobacter baumannii; assay: Synergistic antibacterial activity against Acinetobacter baumannii PR476 producing OXA-24/40 assessed as meropenem MIC at 8 ug/ml by broth microdilution method; assay type: functional; conditions: dose 8 µg/ml
[35] = tested on: Acinetobacter baumannii; assay: Synergistic antibacterial activity against Acinetobacter baumannii PR323 producing OXA-24/40 assessed as cefepime MIC at 8 ug/ml by broth microdilution method; assay type: functional; conditions: dose 8 µg/ml
[36] = tested on: Acinetobacter baumannii; assay: Synergistic antibacterial activity against Acinetobacter baumannii PR381 producing OXA-24/40 assessed as meropenem MIC at 8 ug/ml by broth microdilution method; assay type: functional; conditions: dose 8 µg/ml
[37] = tested on: Klebsiella pneumoniae; assay: Synergistic antibacterial activity against Klebsiella pneumoniae CAV 1543 producing OXA-48 assessed as cefepime MIC at 8 ug/ml by broth microdilution method; assay type: functional; conditions: dose 8 µg/ml
[38] = tested on: Acinetobacter baumannii; assay: Synergistic antibacterial activity against Acinetobacter baumannii PR319 producing OXA-23/24/40 assessed as meropenem MIC at 8 ug/ml by broth microdilution method; assay type: functional; conditions: dose 8 µg/ml

O.O=C(NC1CCNCC1)[C@@H]1CC[C@@H]2CN1C(=O)N2OS(=O)(=O)O [RELEBACTAM]
K [1]: 4.6 10^4/M/s | MIC [2]: > 16 µg/mL | MIC [3]: ≤ 0.12 µg/mL | MIC [4]: ≤ 0.12 µg/mL | MIC [5]: 16 µg/mL | MIC [6]: > 16 µg/mL | MIC [7]: 16 µg/mL | MIC [8]: ≤ 0.12 µg/mL | MIC [9]: > 16 µg/mL | MIC [10]: > 16 µg/mL | MIC [11]: 4 µg/mL | MIC [12]: ≤ 0.12 µg/mL | K [13]: 2.8 10^4/M/s | MIC [14]: ≤ 0.12 µg/mL | MIC [15]: ≤ 0.12 µg/mL | MIC [16]: > 16 µg/mL | MIC [17]: > 16 µg/mL | MIC [18]: > 16 µg/mL

NC(=O)[C@@H]1CC[C@@H]2CN1C(=O)N2OS(=O)(=O)[O-].[Na+] [AVIBACTAM SODIUM]
K [1]: 2.9 10^4/M/s | MIC [2]: > 16 µg/mL | MIC [3]: ≤ 0.12 µg/mL | MIC [4]: ≤ 0.12 µg/mL | MIC [5]: > 16 µg/mL | MIC [6]: > 16 µg/mL | MIC [7]: 16 µg/mL | MIC [8]: ≤ 0.12 µg/mL | MIC [9]: > 16 µg/mL | MIC [10]: 16 µg/mL | MIC [11]: 4 µg/mL | MIC [12]: ≤ 0.12 µg/mL | K [13]: 1.3 10^4/M/s | MIC [14]: ≤ 0.12 µg/mL | MIC [15]: ≤ 0.12 µg/mL | MIC [16]: > 16 µg/mL | MIC [17]: > 16 µg/mL | MIC [18]: 0.5 µg/mL

N#C[C@@H]1CC[C@@H]2CN1C(=O)N2OS(=O)(=O)[O-].[Na+]
MIC [19]: ≤ 0.12 µg/mL | MIC [20]: > 16 µg/mL | K [1]: 2.3 10^4/M/s | MIC [21]: ≤ 0.12 µg/mL | MIC [22]: ≤ 0.12 µg/mL | MIC [23]: ≤ 0.12 µg/mL | MIC [2]: 8 µg/mL | MIC [24]: 1 µg/mL | MIC [3]: ≤ 0.12 µg/mL | MIC [4]: ≤ 0.12 µg/mL | MIC [5]: > 16 µg/mL | MIC [25]: > 16 µg/mL | MIC [6]: > 16 µg/mL | MIC [7]: 8 µg/mL | MIC [8]: ≤ 0.12 µg/mL | MIC [26]: ≤ 0.12 µg/mL | MIC [27]: 2 µg/mL | MIC [9]: 16 µg/mL | MIC [10]: 16 µg/mL | MIC [11]: 8 µg/mL | MIC [28]: ≤ 0.12 µg/mL | MIC [29]: 16 µg/mL | MIC [30]: ≤ 0.12 µg/mL | MIC [12]: ≤ 0.12 µg/mL | MIC [31]: ≤ 0.12 µg/mL | MIC [32]: ≤ 0.12 µg/mL | MIC [33]: 1 µg/mL | MIC [34]: 0.25 µg/mL | K [13]: 2.4 10^5/M/s | MIC [14]: ≤ 0.12 µg/mL | MIC [35]: > 16 µg/mL | MIC [36]: > 16 µg/mL | MIC [15]: ≤ 0.12 µg/mL | MIC [37]: 0.25 µg/mL | MIC [38]: > 16 µg/mL | MIC [16]: > 16 µg/mL | MIC [17]: 16 µg/mL | MIC [18]: 0.25 µg/mL
